From ChEMBL document CHEMBL3352327, “Catechol-rhodanine derivatives: Specific and promiscuous inhibitors of Escherichia coli deoxyxylulose phosphate reductoisomerase (DXR)” (Bioorg Med Chem, 2014) come the findings set out here.

Each structure is given as a SMILES string. Calls of active or inactive are those of the source. No cut-off for these calls is given here.

What is called inhibition is the drop in the measured response relative to a control, in per cent. One may read the IC50 as the midpoint of a concentration-inhibition curve. Broadly, the logP is a log measure of how a compound divides between an organic and an aqueous phase. A low value points to lower lipophilicity. The term Ki denotes the equilibrium dissociation constant of an inhibitor or competing ligand from its target.

In series [1] the target is T1, 1-deoxy-D-xylulose 5-phosphate reductoisomerase (Escherichia coli K-12) (UniProt P45568).
T1 sequence (whole entry): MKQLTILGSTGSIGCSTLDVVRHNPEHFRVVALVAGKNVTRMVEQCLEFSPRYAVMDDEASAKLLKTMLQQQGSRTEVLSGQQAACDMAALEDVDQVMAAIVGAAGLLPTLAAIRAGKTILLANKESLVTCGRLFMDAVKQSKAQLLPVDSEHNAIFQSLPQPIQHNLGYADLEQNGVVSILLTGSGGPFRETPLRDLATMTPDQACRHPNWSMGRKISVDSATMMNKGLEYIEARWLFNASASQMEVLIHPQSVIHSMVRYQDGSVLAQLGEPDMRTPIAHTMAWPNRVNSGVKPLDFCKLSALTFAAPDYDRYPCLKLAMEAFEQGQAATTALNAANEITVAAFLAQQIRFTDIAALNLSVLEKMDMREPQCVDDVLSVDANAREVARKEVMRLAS
As to the kind of experiment: Inhibition of His-tagged Escherichia coli DXR at 10 uM pre-incubated for 2 mins before reaction initiation in presence of 160 uM NADPH.

The target of series [2] is T1, 1-deoxy-D-xylulose 5-phosphate reductoisomerase (Escherichia coli K-12). Nature of the series: Inhibition of His-tagged Escherichia coli DXR at 6 uM pre-incubated for 2 mins before reaction initiation in absence of 160 uM NADPH. The procedure, abridged:
(§1)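 H-DXR in 50 mM Tris/HCl pH 7.5, 3 mM MgCl2, 2 mM DTT, 37 °C. Enzyme preincubated 2 min with inhibitor at 6 µM, with or without NADPH (160 µM). Reaction started by DXP (480 µM final) to measure residual activity.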

Series [3] shares this target. As to the kind of experiment: Inhibition of His-tagged Escherichia coli DXR at 20 uM pre-incubated for 2 mins before reaction initiation in presence of 160 uM NADPH in presence of 0.01% Triton X100. The procedure, abridged:
(§2)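 His-tagged E. coli DXR at 37 °C in 50 mM Tris/HCl pH 7.5 with 3 mM MgCl2 and 2 mM DTT. Enzyme preincubated 2 min with inhibitor and 480 µM DXP, then started with NADPH (160 µM final). Run with or without 0.01% Triton X100. Final DMSO 0.4% (v/v). IC50 taken from % residual activity vs log[inhibitor]; otherwise % inhibition at 20 µM.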

The target of series [4] is T2, 1-deoxy-D-xylulose 5-phosphate reductoisomerase (Escherichia coli K-12, UniProt P45568).
T2 sequence (P45568 whole entry): T1 sequence (whole entry)
As to the kind of experiment: Inhibition of His-tagged Escherichia coli DXR pre-incubated for 2 mins before reaction initiation in presence of 160 uM NADPH in absence of 0.01% Triton X100.

Series [5] addresses T1, 1-deoxy-D-xylulose 5-phosphate reductoisomerase (Escherichia coli K-12). The note with it: 10 uM.
Series [6] has the same target. Nature of the series: Inhibition of His-tagged Escherichia coli DXR at 6 uM pre-incubated for 2 mins before reaction initiation in presence of 160 uM NADPH. The method in brief:
as §1

Series [7] addresses T3, Malate dehydrogenase (Thermus thermophilus, UniProt P10584).
T3 sequence (P10584 whole entry): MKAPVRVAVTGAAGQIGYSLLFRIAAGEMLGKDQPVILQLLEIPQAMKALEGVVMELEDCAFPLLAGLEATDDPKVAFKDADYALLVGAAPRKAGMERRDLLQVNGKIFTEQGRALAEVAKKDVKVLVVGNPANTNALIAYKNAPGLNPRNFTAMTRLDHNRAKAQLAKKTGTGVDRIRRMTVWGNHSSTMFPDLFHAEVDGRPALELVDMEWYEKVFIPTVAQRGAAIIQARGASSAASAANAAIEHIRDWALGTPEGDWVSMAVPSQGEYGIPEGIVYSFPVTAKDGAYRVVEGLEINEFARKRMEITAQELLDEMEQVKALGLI
Nature of the series: Inhibition of Thermus flavus MDH pre-incubated for 4 mins before reaction initiation in presence of OAA and NAPH in absence of 0.01% Triton X100 by UV-Vis spectrophotometry. The procedure, abridged:
(§3)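 MDH in 50 mM Tris/HCl pH 7.5 at 37 °C. Preincubated 4 min with inhibitor, with or without 0.01% (w/v) Triton X100. Reaction started by successive addition of oxaloacetate (250 µM final) and NADH (160 µM final). Initial rates followed as A340 decrease. At least duplicate; 0.4% DMSO final.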

In series [8] the target is T4, Malate dehydrogenase (Thermus thermophilus) (UniProt P10584).
T4 sequence (whole entry): T3 sequence (P10584 whole entry)
Nature of the series: Inhibition of Thermus flavus MDH at 50 uM pre-incubated for 4 mins before reaction initiation in presence of OAA and NAPH in presence of 0.01% Triton X100 by UV-Vis spectrophotometry. The procedure, abridged: as §3

For series [9], the target named is T4, Malate dehydrogenase (Thermus thermophilus). Nature of the series: Inhibition of Thermus flavus MDH at 10 uM pre-incubated for 4 mins before reaction initiation in presence of OAA and NAPH in presence of 0.01% Triton X100 by UV-Vis spectrophotometry. The procedure, abridged:
as §3

For series [10] the target is unchanged. Nature of the series: Inhibition of Thermus flavus MDH at 50 uM pre-incubated for 4 mins before reaction initiation in presence of OAA and NAPH in absence of 0.01% Triton X100 by UV-Vis spectrophotometry. The procedure, abridged:
as §3

Series [11] concerns the target T1, 1-deoxy-D-xylulose 5-phosphate reductoisomerase (Escherichia coli K-12). As to the kind of experiment: Inhibition of His-tagged Escherichia coli DXR at 20 uM pre-incubated for 2 mins before reaction initiation in presence of 160 uM NADPH in absence of 0.01% Triton X100. The method in brief:
as §2

The nature of series [12]: Lipophilicity, log P of the compound. It counts as physicochemical. The note with it: octanol/water.
Series [13] deals with Escherichia coli. Nature of the series: Antimicrobial activity against Escherichia coli XL1 Blue at 800 nmol/4 uL by paper disc diffusion method. It is filed as functional. The procedure, abridged:
(§4)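 Paper disc diffusion on E. coli XL1 Blue. Discs impregnated with compound dissolved in DMSO (4 µL): 400 nmol in the initial screen, then 200 to 800 nmol. Read-out is the diameter of the growth inhibition zone (mm).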
(Agar diffusion results depend on both activity and mobility in agar.)

In series [14] the target is T1, 1-deoxy-D-xylulose 5-phosphate reductoisomerase (Escherichia coli K-12). The note with it: 1 to 8 uM.
Series [15] concerns Escherichia coli. As to the kind of experiment: Antimicrobial activity against Escherichia coli XL1 Blue at 400 nmol/4 uL by paper disc diffusion method. It is filed as functional. The method in brief:
as §4

Series [16] deals with T2, 1-deoxy-D-xylulose 5-phosphate reductoisomerase. Nature of the series: Inhibition of His-tagged Escherichia coli DXR pre-incubated for 2 mins before reaction initiation in presence of 160 uM NADPH in presence of 0.01% Triton X100. The procedure, abridged: as §2
In series [17] the target is T3, Malate dehydrogenase. As to the kind of experiment: Inhibition of Thermus flavus MDH pre-incubated for 4 mins before reaction initiation in presence of OAA and NAPH in presence of 0.01% Triton X100 by UV-Vis spectrophotometry. The procedure, abridged:
as §3

Series [18] addresses T2, 1-deoxy-D-xylulose 5-phosphate reductoisomerase.

As for `Cc1ccc(Oc2ccc(NC(=O)CN3C(=O)/C(=C/c4ccc(O)c(O)c4)SC3=S)cc2)cc1`, the inhibition is 53% in series [1]; 38% in series [2]; 10% in series [3]; less than 5% in series [5]; 30% in series [6]; less than 5% in [8]. Moreover, the IC50 in [4] is 4.1 µM; in [7], 0.4 µM.
On to `O=C(CN1C(=O)/C(=C/c2ccc(O)cc2O)SC1=S)Nc1ccc(Oc2ccc(Cl)cc2)cc1`, for which the IC50 in series [4] amounted to 58 µM; in series [7], 1.3 µM. The inhibition in series [9] is less than 5%.
Regarding `O=C(O)CN1C(=O)/C(=C/c2ccccc2)SC1=S`, the inhibition in [10] and in series [11] was less than 5% in each case.
Take `O=C(CN1C(=O)/C(=C/c2cccc(O)c2O)SC1=S)Nc1ccc(Oc2ccc(Cl)cc2)cc1`: the inhibition in series [2] was 63%; in [3] it was less than 5%; in series [6] it was 43%; in series [9] it was less than 5%. Moreover, the IC50 in series [4] is 3.3 µM; in series [7] it was 0.7 µM.
For the molecule `O=C(CN1C(=O)/C(=C/c2ccc(O)c(O)c2)SC1=S)Nc1ccc(Oc2ccc(Cl)cc2)cc1`, the inhibition in [2] is 64%; in series [3], less than 5%; in series [6], 41%; in series [8], less than 5%. Moreover, the IC50 was 3.2 µM in [4] and 0.5 µM in [7].
Turning to `Cc1ccc(Oc2ccc(NC(=O)CN3C(=O)/C(=C/c4cccc(O)c4O)SC3=S)cc2)cc1`, the inhibition in series [2] is 60%; in [3], less than 5%; in series [6], 38%; in series [9] it was less than 5%. Further, the 50% inhibitory concentration (IC50) turned out to be 3.6 µM in series [4] and 1 µM in series [7].
For `O=C(CN1C(=O)/C(=C/c2ccc(O)c(O)c2)SC1=S)NO`, the inhibition amounted to 70% in series [2], 29% in [6] and 53% in [8]. In addition, the logP in series [12] was determined as 1.8. Further, the entries for the “inhibition zone (IZ)” value in series [13] and in [15] were 20 mm and 14 mm, respectively. Further, the results for the IC50 in [4], in series [7] and in [16] were 3.8 µM, 3.4 µM and 6.1 µM, respectively. In [14], the inhibition result is “Active”.
As for `O=C(O)CN1C(=O)/C(=C/c2ccc(O)c(O)c2)SC1=S`, the inhibition turned out to be 61% in [2] and 41% in [6]. The logP in [12] turned out to be 1. In addition, the IC50 came out at 3.1 µM in series [4], 15 µM in [17], 4.7 µM in series [7] and 4.4 µM in series [16]. In series [14], this molecule had an alphaKi of 3 µM. In series [18], this molecule displayed an inhibition constant (Ki) of 7.7 µM.
